The values below come from ChEMBL document CHEMBL1155597, “Activity of extracts and isolated naphthoquinones from Kigelia pinnata against Plasmodium falciparum” (J Nat Prod, 2000).

The first data set deals with Plasmodium falciparum. Nature of the data set: Antimalarial activity after 48 hrs against chloroquine-sensitive Plasmodium falciparum T9-96 by LDH reporter assay. In kind it is functional, organism-based. Conditions: T9-96, 48 h. In a few lines:
(§1)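 Asexual cultures kept in 5% A+ human red cells in RPMI 1640 with HEPES, glucose, NaHCO3, hypoxanthine, gentamycin and 10% A+ human serum under 1% O2/3% CO2/96% N2 at 37 °C. Ring-stage blood (1% parasitemia, 2% hematocrit) exposed 48 h to compounds at 50 µg/mL to 1.63 ng/mL final (2-fold). Modified LDH read-out: Malstat, then NBT/phenazine ethosulfate, absorbance at 650 nm. Tested twice in triplicate; IC50 ± SD.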
Regarding `CC(O)c1cc2c(o1)C(=O)c1ccccc1C2=O` (stereo unspecified), the 50% inhibitory concentration (IC50) stood at 0.718 µM.
On the same count and under the same terms, under `CC1=C2C=C3C(=O)c4cc(O)ccc4C(=O)C3(O)C(C)=C2CC1` (stereo unspecified) [ISOKIGELINOL] stands 11.9 µM.
In turn, `C[C@]12CC[C@@H]3[C@H]1C=C1C(=O)c4cc(O)ccc4C(=O)[C@@]1(O2)[C@]3(C)C=O` [ISOPINNATAL] registered an IC50 of 1.55 µM.
The same measure, in the same setting: under `CC1=C2C=C3C(=O)c4ccc(O)cc4C(=O)C3(O)C(C)=C2CC1` (stereo unspecified) [KIGELINOL] stands 15.2 µM.

The next data set has as its system Plasmodium falciparum. Nature of the data set: Antimalarial activity after 48 hrs against chloroquine-resistant Plasmodium falciparum K1 by LDH reporter assay. In kind it is functional, organism-based. Conditions: K1, 48 h. In a few lines: as §1
For the compound `CC(O)c1cc2c(o1)C(=O)c1ccccc1C2=O` (stereo unspecified), the IC50 was 0.627 µM.
The same measure, in the same setting: under `CC1=C2C=C3C(=O)c4cc(O)ccc4C(=O)C3(O)C(C)=C2CC1` (stereo unspecified) [ISOKIGELINOL] stands 15.2 µM; under `C[C@]12CC[C@@H]3[C@H]1C=C1C(=O)c4cc(O)ccc4C(=O)[C@@]1(O2)[C@]3(C)C=O` [ISOPINNATAL], 0.763 µM; under `CC1=C2C=C3C(=O)c4ccc(O)cc4C(=O)C3(O)C(C)=C2CC1` (stereo unspecified) [KIGELINOL], 16.7 µM.

The test system of a further data set is KB. Nature of the data set: Cytotoxicity against human KB cells after 48 hrs by MTT assay. The class given is functional. The note with it: read-out: ED50 (the source's name). An outline of the steps: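 KB human oral epidermal carcinoma cells in DMEM glutamax-1 + 10% HIFCS, 37 °C, 5% CO2. Log-phase cells seeded at 25 000/well and left 24 h to attach. Compounds added from DMSO (≤0.5% final), 200 to 0.064 μg/mL in 5-fold series, triplicate. After 48 h, MTT added for 4 h, formazan dissolved in DMSO, A540 blank-subtracted. Growth expressed as % of untreated control.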
Regarding `CC(O)c1cc2c(o1)C(=O)c1ccccc1C2=O` (stereo unspecified), the EC50 was determined as 3.9 µM.
In the case of `CCN(CC)CCCC(C)Nc1ccnc2cc(Cl)ccc12` (stereo unspecified) [CHLOROQUINE PHOSPHATE], the EC50 stood at 43.9 µM.
Still for that read-out and setting: to `CC1=C2C=C3C(=O)c4cc(O)ccc4C(=O)C3(O)C(C)=C2CC1` (stereo unspecified) [ISOKIGELINOL] belongs 167 µM.
The same measure, in the same setting: to `C[C@]12CC[C@@H]3[C@H]1C=C1C(=O)c4cc(O)ccc4C(=O)[C@@]1(O2)[C@]3(C)C=O` [ISOPINNATAL] belongs 14.8 µM; to `CC1=C2C=C3C(=O)c4ccc(O)cc4C(=O)C3(O)C(C)=C2CC1` (stereo unspecified) [KIGELINOL], 148 µM.

Test system in a further data set: not listed separately
As to the kind of experiment: Selectivity ratio of ED50 for KB cells to IC50 for Plasmodium falciparum K1. In kind it is ADME, cell-based. The note with it: human, KB cells (cytotoxicity) versus Plasmodium falciparum K1. In a few lines: (§2)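 Ratio of KB ED50 to P. falciparum IC50. KB ED50 comes from the 48 h MTT assay. Parasite IC50 comes from a 48 h modified lactate dehydrogenase assay on ring-stage cultures (1% parasitemia, 2% hematocrit, A+ human RBC), 37 °C, 1% O2/3% CO2/96% N2. Compounds tested at 50 μg/mL to 1.63 ng/mL in 2-fold dilutions, twice in triplicate, with NBT/PES read at 650 nm.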
Consider `CC(O)c1cc2c(o1)C(=O)c1ccccc1C2=O` (stereo unspecified), for which the selectivity ratio amounted to 6.18.
The same measure, in the same setting: to `CC1=C2C=C3C(=O)c4cc(O)ccc4C(=O)C3(O)C(C)=C2CC1` (stereo unspecified) [ISOKIGELINOL] belongs 12.7.
Same read-out and setting: under `C[C@]12CC[C@@H]3[C@H]1C=C1C(=O)c4cc(O)ccc4C(=O)[C@@]1(O2)[C@]3(C)C=O` [ISOPINNATAL] stands 19.4.
Same read-out and setting: to `CC1=C2C=C3C(=O)c4ccc(O)cc4C(=O)C3(O)C(C)=C2CC1` (stereo unspecified) [KIGELINOL] belongs 8.88.

Test system in another data set: not listed separately
Nature of the data set: Selectivity ratio of ED50 for KB cells to IC50 for Plasmodium falciparum T9-96. Conditions: human, KB cells (cytotoxicity) versus Plasmodium falciparum T9-96. In kind it is ADME, cell-based. An outline of the steps:
as §2
For the compound `CC(O)c1cc2c(o1)C(=O)c1ccccc1C2=O` (stereo unspecified), the selectivity ratio was determined as 5.4.
The same measure, in the same setting: under `CC1=C2C=C3C(=O)c4cc(O)ccc4C(=O)C3(O)C(C)=C2CC1` (stereo unspecified) [ISOKIGELINOL] stands 14; under `C[C@]12CC[C@@H]3[C@H]1C=C1C(=O)c4cc(O)ccc4C(=O)[C@@]1(O2)[C@]3(C)C=O` [ISOPINNATAL], 9.54.
Still for that read-out and setting: under `CC1=C2C=C3C(=O)c4ccc(O)cc4C(=O)C3(O)C(C)=C2CC1` (stereo unspecified) [KIGELINOL] stands 9.74.
